In ChEMBL document CHEMBL1154638, “14beta-Arylpropiolylamino-17-cyclopropylmethyl-7,8-dihydronormorphinones and related opioids. Further examples of pseudoirreversible mu opioid receptor antagonists” (J Med Chem, 2009):
Activity calls are given as the source filed them. The rule behind the calls is not given here.

How the values were obtained:
[1] = biological target: T1, Kappa-type opioid receptor (Homo sapiens, UniProt P41145); assay: Agonist activity at human kappa opioid receptor expressed in CHO cells assessed as [35S]GTPgammaS binding relative to U69593; assay type: functional, cell-based
Summary of the method: (§1)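 Membranes from CHO cells transfected with individual recombinant human opioid receptors (mu, delta or kappa). Ligand-stimulated [35S]GTPγS binding is measured at each receptor type, for agonist stimulation and for antagonism. At kappa, agonist efficacy is expressed as % stimulation relative to U69593, alongside EC50.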

Mu-type opioid receptor = Mu-type opioid receptor (Homo sapiens, UniProt P35372); assay: Displacement of [3H]DAMGO from human recombinant mu opioid receptor expressed in CHO cells by liquid scintillation counting; assay type: cell-based
Summary of the method: (§2)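 Competitive displacement binding uses membranes from CHO cells expressing recombinant human opioid receptors. Radioligands are [3H]DAMGO for mu and [3H]DPDPE for delta. Ki is reported in nM as the mean of two experiments, each run in triplicate.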

[2] = biological target: T2, Delta-type opioid receptor (Homo sapiens, UniProt P41143); assay: Displacement of [3H]DPDPE from human recombinant delta opioid receptor expressed in CHO cells by liquid scintillation counting; assay type: cell-based; summary of the method: as §2
[3] = biological target: T1, Kappa-type opioid receptor; assay: Displacement of [3H]U69593 from human recombinant kappa opioid receptor expressed in CHO cells by liquid scintillation counting; assay type: cell-based
[4] = biological target: T1, Kappa-type opioid receptor; assay: Agonist activity at human kappa opioid receptor expressed in CHO cells assessed as [35S]GTPgammaS binding; assay type: functional, cell-based; summary of the method: as §1
Mus musculus [5] = assay: Antinociceptive activity in Swiss mouse assessed as tail withdrawal response at 100 mg/kg, ip after […] by warm-water tail-withdrawal assay; assay type: functional; conditions: route intraperitoneal
[6] = Displacement of [3H]DPDPE from human recombinant delta opioid receptor expressed in CHO cells by liquid scintillation counting
Mus musculus [7] = assay: Antinociceptive activity in Swiss mouse assessed as tail withdrawal response at 100 mg/kg, ip after 3 days by warm-water tail-withdrawal assay; assay type: functional; conditions: route intraperitoneal
Mus musculus [8] = assay: Antinociceptive activity against acetic acid-induced writhing in Swiss mouse assessed as reversal of mu opioid receptor agonist morphine response at 3.2 mg/kg, ip by writhing assay; assay type: functional, organism-based; design: dose 3.2 mg/kg
Summary of the method: (§3)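 Mouse abdominal stretch assay. […] Stretches were counted, with saline as vehicle. Statistics used one-way ANOVA with Dunnett's post hoc test versus agonist alone and versus test ligand alone.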

Mus musculus [9] = assay: Antinociceptive activity against acetic acid-induced writhing in Swiss mouse assessed as reversal of mu opioid receptor agonist morphine response at 1 mg/kg, ip by writhing assay; assay type: functional, organism-based; design: dose 1 mg/kg
Mus musculus [10] = assay type: functional, organism-based; design: dose 1 mg/kg; conditions: Swiss, 1 mg/kg
Mus musculus [11] = assay: Antinociceptive activity against acetic acid-induced writhing in Swiss mouse assessed as reversal of […] response at 1 mg/kg, ip by writhing assay; assay type: functional, organism-based; design: dose 1 mg/kg
Mus musculus [12] = assay type: functional, organism-based; design: dose 3.2 mg/kg; conditions: Swiss, 3.2 mg/kg
Mus musculus [13] = assay: Antinociceptive activity in Swiss mouse assessed as tail withdrawal response at 100 mg/kg, ip after 30 mins by warm-water tail-withdrawal assay; assay type: functional; conditions: route intraperitoneal
Mus musculus [14] = assay: Antinociceptive activity against acetic acid-induced writhing in Swiss mouse assessed as reversal of […] response at 3.2 mg/kg, ip by writhing assay; assay type: functional, organism-based; design: dose 3.2 mg/kg; summary of the method: as §3
[15] = biological target: T2, Delta-type opioid receptor; assay: Agonist activity at human delta opioid receptor expressed in CHO cells assessed as [35S]GTPgammaS binding; assay type: functional, cell-based; summary of the method: as §1
Mus musculus [16] = assay: Antinociceptive activity in Swiss mouse assessed as tail withdrawal response at 3.2 mg/kg, ip by warm-water tail-withdrawal assay; assay type: functional, organism-based; design: dose 3.2 mg/kg
Summary of the method: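 Mouse warm-water (50 °C) tail-withdrawal assay. Compound was given across a dose range, and antinociception was expressed as a percentage of the maximum possible effect.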

Mus musculus [17] = assay: Antinociceptive activity in Swiss mouse assessed as inhibition of acetic acid-induced writhing at 0.32 mg/kg, ip by writhing assay in presence of mu opioid receptor antagonist M-CAM; assay type: functional, organism-based; design: dose 0.32 mg/kg
Mus musculus [18] = assay: Antinociceptive activity in Swiss mouse assessed as inhibition of acetic acid-induced writhing at 0.32 mg/kg, ip by writhing assay in presence of delta opioid receptor antagonist naltrindole; assay type: functional, organism-based; design: dose 0.32 mg/kg
[19] = biological target: T2, Delta-type opioid receptor; assay: Agonist activity at human delta opioid receptor expressed in CHO cells assessed as [35S]GTPgammaS binding relative to DPDPE; assay type: functional, cell-based; summary of the method: as §1
Mus musculus [20] = assay: Antinociceptive activity in Swiss mouse assessed as inhibition of acetic acid-induced writhing at 0.32 mg/kg, ip by writhing assay in presence of kappa opioid receptor antagonist norBNI; assay type: functional, organism-based; design: dose 0.32 mg/kg
Mus musculus [21] = assay: Antinociceptive activity in Swiss mouse assessed as inhibition of acetic acid-induced writhing at 0.32 mg/kg, ip by writhing assay; assay type: functional, organism-based; design: dose 0.32 mg/kg

T2 sequence (P41143 whole entry): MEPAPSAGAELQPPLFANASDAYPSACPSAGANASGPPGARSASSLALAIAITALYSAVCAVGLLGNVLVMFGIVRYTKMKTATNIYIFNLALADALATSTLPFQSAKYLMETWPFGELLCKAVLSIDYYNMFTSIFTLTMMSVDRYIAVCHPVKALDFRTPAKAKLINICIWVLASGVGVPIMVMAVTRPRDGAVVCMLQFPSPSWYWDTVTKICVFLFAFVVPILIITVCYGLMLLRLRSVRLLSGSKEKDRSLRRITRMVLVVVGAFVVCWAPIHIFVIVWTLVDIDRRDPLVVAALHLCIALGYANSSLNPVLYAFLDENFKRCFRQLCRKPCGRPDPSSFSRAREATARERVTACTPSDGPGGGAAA
T1 sequence (P41145 whole entry): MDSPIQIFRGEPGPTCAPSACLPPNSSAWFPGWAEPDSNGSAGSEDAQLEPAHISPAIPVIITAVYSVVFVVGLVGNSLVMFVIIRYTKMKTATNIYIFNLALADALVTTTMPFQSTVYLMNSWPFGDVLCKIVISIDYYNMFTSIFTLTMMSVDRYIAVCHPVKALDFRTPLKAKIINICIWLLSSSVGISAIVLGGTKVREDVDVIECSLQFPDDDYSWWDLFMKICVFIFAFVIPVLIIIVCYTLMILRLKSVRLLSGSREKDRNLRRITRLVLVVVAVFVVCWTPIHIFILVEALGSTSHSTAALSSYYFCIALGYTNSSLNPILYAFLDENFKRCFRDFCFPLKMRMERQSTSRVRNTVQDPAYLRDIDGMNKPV
Mu-type opioid receptor, sequence (P35372 whole entry): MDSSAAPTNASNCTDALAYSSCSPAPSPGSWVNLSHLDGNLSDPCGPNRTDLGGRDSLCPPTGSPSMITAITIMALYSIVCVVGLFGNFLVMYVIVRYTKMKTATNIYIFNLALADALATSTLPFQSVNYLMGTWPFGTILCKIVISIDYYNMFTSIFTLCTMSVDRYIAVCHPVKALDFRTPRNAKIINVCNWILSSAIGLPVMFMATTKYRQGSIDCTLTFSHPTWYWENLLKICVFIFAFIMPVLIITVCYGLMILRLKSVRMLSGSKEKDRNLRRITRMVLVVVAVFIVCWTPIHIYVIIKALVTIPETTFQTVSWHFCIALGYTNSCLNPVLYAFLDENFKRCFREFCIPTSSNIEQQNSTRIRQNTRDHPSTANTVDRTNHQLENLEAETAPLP

Row | Structure (SMILES) | Activity [1] [%] | Ki (Mu-type opioid receptor) [nM] | Ki [2] [nM] | Ki [3] [nM] | EC50 [4] [nM] | other results
1 | O=C(C#Cc1ccccc1)N[C@@]12CCC(=O)[C@@H]3Oc4c(O)ccc5c4[C@@]31CCN(CC1CC1)[C@@H]2C5 | 21 | 1.31 | 1.6 | 1.12 | 0.3 | Activity (Mus musculus [5]): 0%
2 | COc1ccc2c3c1O[C@H]1C(=O)CC[C@@]4(NC/C=C/c5ccc(Cl)cc5)[C@@H](C2)N(CC2CC2)CC[C@]314 |  | 0.7 |  | 53.6 |  | Ki [6]: 44.5 nM
3 | COc1ccc2c3c1O[C@H]1C(=O)CC[C@@]4(NCC#Cc5ccc(Cl)cc5)[C@@H](C2)N(CC2CC2)CC[C@]314 |  | 9.68 | 136 | 74.4 |  | 
4 | O=C1CC[C@@]2(NCC#Cc3ccc(Cl)cc3)[C@H]3Cc4ccc(O)c5c4[C@@]2(CCN3CC2CC2)[C@H]1O5 |  | 0.97 | 3.26 | 2.89 |  | 
5 | O=C(C#Cc1ccc(Cl)cc1)N[C@@]12CCC(=O)[C@@H]3Oc4c(O)ccc5c4[C@@]31CCN(CC1CC1)[C@@H]2C5 |  | 3.75 | 5.41 | 2.73 |  | Activity (Mus musculus [7]): 20%; Activity (Mus musculus [8]): Active; Activity (Mus musculus [9]): Active; Activity (Mus musculus [10]): Active; Activity (Mus musculus [11]): Active; Activity (Mus musculus [12]): Active; Activity (Mus musculus [13]): 0%; Activity (Mus musculus [14]): Active
6 | COc1ccc2c3c1O[C@H]1C(=O)CC[C@@]4(NC(=O)C#Cc5ccccc5)[C@@H](C2)N(CC2CC2)CC[C@]314 | 77 | 1.46 | 28.3 | 7.86 | 3.18 | EC50 [15]: 75.1 nM; Activity (Mus musculus [16]): Active; Activity (Mus musculus [17]): inactive; Activity (Mus musculus [18]): Active; Activity [19]: 47%; Activity (Mus musculus [20]): Active; Activity (Mus musculus [21]): Active
7 | COc1ccc2c3c1O[C@H]1C(=O)CC[C@@]4(NC(=O)C#Cc5ccc(Cl)cc5)[C@@H](C2)N(CC2CC2)CC[C@]314 | 25 | 7.43 | 65.2 | 13.7 | 20 | Activity (Mus musculus [13]): 0%
